Assay outcomes from PubChem.
Most compounds without a hit are left out; they make up all but 4.2% or so of the library.
HDAC3 inhib: inhibitors of human histone deacetylase 3; O15379; recombinant HDAC3, fluorogenic peptide/trypsin coupled, fluorescence; inhibition, % at 8.3 µM; 320,000 compounds, 0.15% hits; in the data active = inhibition above about 26%, passing the limit was not always enough; inconclusive = no clear call, values can overlap the other calls
AHR act: activates the human aryl hydrocarbon receptor; P35869; AHR-responsive luciferase reporter cells, luminescence; activation, % at 5 µM; 320,000 compounds, 2.5% hits; in the data active = activation above about 47%
PfM18AAP inh: PfM18AAP enzyme inhibition; recombinant PfM18AAP, H-Glu-NHMec fluorogenic cleavage; inhibition, % at 7.35 µM; 290,000 compounds, 1.2% hits;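 active = inhibition above the campaign mean inhibition over all tested compounds plus 3 SD, cut at about 28% in these data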
SENP1 inh: inhibitors of human SENP1 SUMO protease catalytic domain | 360,000 compounds, 0.21% hits | inhibition, % at 10 µM | Q9P0U3 | recombinant SENP1 catalytic domain, CyPet-SUMO1-YPet FRET cleavage;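 active = inhibition at least 30% at 10 µM, raw YFP signal under a set limit, fluorescence ratio 0.5 to 1.5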
Target sequence (Q9P0U3 419-644 limits assumed): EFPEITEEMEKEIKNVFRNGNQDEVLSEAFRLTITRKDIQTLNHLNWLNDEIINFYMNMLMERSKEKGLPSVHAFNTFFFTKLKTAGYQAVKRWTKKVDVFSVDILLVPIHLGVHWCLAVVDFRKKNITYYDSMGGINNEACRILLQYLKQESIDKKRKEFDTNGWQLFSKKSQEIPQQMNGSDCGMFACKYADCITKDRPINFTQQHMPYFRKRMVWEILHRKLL
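Test system: hSENP1 catalytic domain, recombinant; Amount: 20 pM final SENP1 enzyme; Medium: Tris pH 8 buffer plus EDTA, NaCl, BME, BSA, NP40, catalase; Schedule: 50 min enzyme reaction, room temperature, light-protected; Technique: FRET fluorescence in CFP and YFP emission channels; Controls: no-enzyme wells low, DMSO-plus-enzyme wells high control.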
Fh CTSL1 inh: cathepsin L1 inhibition, PFM18AAP counter-screen | inhibition, % at 5.96 µM | 300,000 compounds, 0.49% hits | recombinant F. hepatica cathepsin L1, Z-Leu-Arg-MCA fluorescence | AID 1906;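 active = inhibition above the mean of all tested compounds plus 3 SD, set per screening campaign, cut at about 17% in these data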
FXN GAA850 act: increases GAA850 frataxin promoter reporter activity; AID 540364; HEK293 lucGAA850 FXN promoter luciferase reporter, 24 h; percent of 10 µM SAHA response; 360,000 compounds, 0.56% hits; activation, % at 6 µM;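 active = activation above the average of all compounds screened plus 3 SD, cutoff fixed separately per campaign, cut at about 7.5% in these data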
AHR act confirm: human AHR activation, confirmation; human cells, AHR-responsive luciferase reporter, luminescence; shares compounds with AHR act; activation, % at 9 µM; 2,300 compounds, 87% hits; AID 2845; in the data active = activation above about 49%;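 also: HepG2 hepatoma cells carrying a DRE-driven firefly luciferase reporter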
PXR counter: PXR activation, counter-screen for AHR activators | cell-based PXR reporter, luciferase luminescence | activation, % at 11.6 µM | shares compounds with AHR act | 2,300 compounds, 88% hits; in the data active = activation above about 11%;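 also: human hepatoma DPX-2 cells expressing full-length human PXR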
Target sequence (O75469 whole entry, looked up): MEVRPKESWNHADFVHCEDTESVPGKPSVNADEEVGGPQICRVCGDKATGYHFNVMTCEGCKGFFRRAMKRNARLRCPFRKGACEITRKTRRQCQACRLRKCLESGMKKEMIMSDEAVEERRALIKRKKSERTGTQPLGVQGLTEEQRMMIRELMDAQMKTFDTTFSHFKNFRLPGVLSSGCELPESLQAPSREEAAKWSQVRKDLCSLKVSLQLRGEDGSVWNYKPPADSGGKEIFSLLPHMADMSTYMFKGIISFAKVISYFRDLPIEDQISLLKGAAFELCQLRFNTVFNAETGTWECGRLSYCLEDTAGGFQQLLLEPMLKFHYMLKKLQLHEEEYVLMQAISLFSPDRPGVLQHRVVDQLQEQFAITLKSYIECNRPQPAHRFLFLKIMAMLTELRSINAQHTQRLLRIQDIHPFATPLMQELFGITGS
Numbers stand for hits; . = inactive; ? = inconclusive; / = no result given.

SMILES | HDAC3 inhib | AHR act | PfM18AAP inh | SENP1 inh | Fh CTSL1 inh | FXN GAA850 act | AHR act confirm | PXR counter
CC[C@H](C)[C@@H](CO)NC(=O)[C@H]1O[C@@H](n2ccc(N)nc2=O)[C@H](O)[C@@H]1O | / | / | / | . | / | / | / | /
CCOC(=O)[C@]12CCCC=C1N(CCc1ccc(OC)c(OC)c1)C(=O)[C@H](CC(=O)NCCc1ccccc1OC)C2 | / | / | / | . | / | / | / | /
C/C(=N\NC(=O)C(=O)Nc1cc(Cl)ccc1Cl)c1ccncc1 | . | 89 | . | . | . | . | . | .
CNC(=O)c1cc2c(ccc3ccccc32)o1 | . | 108 | . | . | . | . | 102 | 13
N/C(=N\c1nc2ccccc2o1)NC(=O)c1cccc(Cl)c1 | . | . | . | . | . | . | / | /
Cc1ccccc1Oc1ccc2c(c1)[C@@H]1C[C@H](N(C)C(=O)c3ccc(C#N)cc3)[C@H]([C@H](C)O)C(=O)N1CC2 | / | / | / | . | / | . | / | /
O=C(Nc1ccccc1C(=O)N/N=C/c1ccc(O)cc1)c1ccccc1 | . | 103 | . | . | . | . | 88 | 28
CCCCNc1c(-c2ccc(-c3cccc(Cl)c3)cc2)nc2ccc(Cl)cn12 | . | 79 | / | . | / | . | . | 14
COC(=O)c1c(NC(=O)CCC(=O)O)sc2c1CCCCC2 | . | . | . | . | . | . | / | /
Cc1cc2n(n1)C(c1ccc3c(c1)OCO3)Nc1ccccc1-2 (centres undefined) | . | 96 | . | . | . | . | 91 | 42
COc1cccc(CNC(=O)CSc2nnc3c(n2)[nH]c2ccccc23)c1 | . | . | . | . | . | . | / | /
CC(=O)Nc1c(C#N)c(-c2ccccc2)c(C#N)c(=O)n1-c1ccc(C)cc1 | / | / | / | . | / | . | / | /
CCNC(=O)C1(C)CCN(C(=O)CCc2ccccc2)C1 (centres undefined) | / | / | / | . | / | . | / | /
C=CCNC(=O)CCC(=O)NNc1nc2ccccc2c2nc(-c3ccccc3)nn12 | . | 100 | . | . | . | . | 61 | 13
C/C(=N\OC(=O)NC(C)C)c1sc(-c2ccc(Cl)cc2)nc1C | . | 109 | . | . | . | . | 104 | 17
CN1CCN(c2ccc(NC(=O)c3sc4ccccc4c3Cl)cc2)CC1 | . | 80 | . | . | . | . | 49 | /
Cc1cc(=O)[nH]c(SCC(=O)Nc2nc(-c3ccccc3)cs2)n1 | . | . | . | . | . | . | / | /
CC(C)(C)OC(=O)N[C@@H](COCc1ccccc1)C(=O)N[C@@H](CO)[C@H](O)[C@@H]1C[C@@H]1C(=O)N1CCCC1 | . | . | . | . | . | . | / | /
O=C(c1ccc(Br)cc1)N(c1ccccn1)C1CCCCC1 | . | . | . | . | . | . | / | /
NS(=O)(=O)c1ccc(NC2=CC(=O)C(=O)c3ccccc32)cc1 | . | 114 | . | . | 17 | . | . | .
COc1ccc2nc(C)cc(N/N=C/c3ccccc3)c2c1 | . | 142 | / | . | / | . | 96 | .
CC(C)c1ccc(NC(=S)Nc2cccc3ccccc23)cc1 | . | 90 | . | . | . | . | 90 | 81
NC(=O)N/N=C/c1ccccc1OCC(=O)NCc1ccccc1 | . | . | . | . | . | . | / | /
CCCNC(=O)C1(C)CCN(C(=O)c2cccc(C(F)(F)F)c2)C1 (centres undefined) | / | / | / | . | / | . | / | /
CC(OC(=O)c1cc(O)c2ccccc2c1O)C(=O)Nc1ccc(C(N)=O)cc1 (centres undefined) | . | 103 | / | . | . | . | 78 | 19
SMILES | HDAC3 inhib | AHR act | PfM18AAP inh | SENP1 inh | Fh CTSL1 inh | FXN GAA850 act | AHR act confirm | PXR counter
CC(O)(P(=O)(O)O)P(=O)(O)O | / | / | / | . | / | . | / | /
C=CCN1C=CC(=O)[C@@H](OC(=O)Nc2ccc(Br)cc2)[C@H]1c1ccccc1Br | / | / | / | . | / | . | / | /
Brc1ccc2[nH]ncc2c1 | . | . | . | . | . | . | / | /
CC(=O)Oc1ccc(C(=O)NCc2ccc3c(c2)OCO3)cc1 | . | . | . | . | . | . | / | /
Cc1cc(N/N=C\c2ccccc2)nc(-c2ccccc2O)n1 | . | 82 | . | . | . | . | 108 | 15
O=C(Cc1coc2ccc3ccccc3c12)Nc1nccs1 | . | 79 | . | . | . | . | 93 | 22
Clc1cccc(-c2ccc(CNCc3ccccn3)o2)c1 | . | 121 | . | . | . | . | 87 | 24
CN(C(=O)c1cccc(NC(=O)Cc2ccc(NC(=O)C3CCCN(C(=O)C4CC4)C3)cc2)c1)C1CCC1 (centres undefined) | / | / | / | . | / | . | / | /
CCOC(=O)C1=CN(Cc2cccc(Br)c2)S(=O)(=O)N(CC)C1C (centres undefined) | / | / | / | . | / | . | / | /
CC(C)C(NC(=O)OCc1ccccc1)C(=O)NC(Cc1c[nH]c2ccccc12)C(=O)O (centres undefined) | / | / | / | . | / | / | / | /
Cn1c(NC(=O)c2cccc(C(F)(F)F)c2)cc(=O)n(C)c1=O | . | 136 | . | . | . | . | 120 | 16
CC1=NN(C(N)=S)C(=O)C1N=Nc1cccc(Cl)c1 (centres undefined) | . | 85 | . | . | . | . | 148 | 27
CCOCCCNC(=O)/C(C#N)=C/c1ccc(-c2ccc(S(=O)(=O)N3CCOCC3)cc2)o1 | . | . | . | . | . | . | / | /
Nc1c2c(nc3c1CCCC3)CCCC2 (tested in a mixture with another compound) | . | . | . | . | . | . | / | /
CC(=O)N1CCOC12CCN(Cc1ccccc1)CC2 | / | / | / | . | / | . | / | /
O=C(Nc1nc2ccccc2n1CCN1CCCCC1)c1ccc(Cl)cc1 | . | . | . | / | . | / | / | /
Cc1nn(CC(=O)NC2CCCCC2)c(C)c1[N+](=O)[O-] | / | / | / | . | / | . | / | /
O=C(NC1=C(Nc2ccc(F)cc2)C(=O)c2ccccc2C1=O)c1ccc(Cl)cc1 | . | 88 | . | . | . | . | 90 | 72
Cc1cc(C)n2cc(-c3ccc(Cl)cc3)c(C(=O)O)c2n1 | . | 96 | . | . | . | . | 106 | /
O=C(N/N=C/c1c[nH]c2ccccc12)c1cc(-c2ccc(-c3ccccc3)cc2)n[nH]1 | . | . | . | . | . | . | / | /
O=C(COc1ccc([N+](=O)[O-])cc1)NNC(=O)C1COc2ccccc2O1 (centres undefined) | / | / | / | . | / | . | / | /
COc1ccc2cc(CN(CCc3ccccc3)Cc3nnnn3Cc3ccco3)c(=O)[nH]c2c1 | . | . | . | . | . | . | / | /
COc1ccc(Cc2nnc(NC(=O)c3cc(OC)cc(OC)c3)s2)cc1 | . | 82 | . | . | . | . | 76 | 12
NC1=NC(=Nc2ccc(Br)cc2)c2ccccc21 | . | 88 | . | . | . | . | . | 15
CC(NC(=O)COc1ccccc1Cl)c1ccccc1 (centres undefined) | . | . | . | . | . | . | / | /
O=C(Nc1nccs1)c1csc2c1CCCC2 | . | 84 | . | . | . | . | 121 | 25
